We go through 5 compounds from ChEMBL document CHEMBL1145994, “CCR2: characterization of the antagonist binding site from a combined receptor modeling/mutagenesis approach” (J Med Chem, 2003).

For assay [1], the target named is C-C chemokine receptor type 2 (Homo sapiens, UniProt P41597, Y49F). Nature of the assay: Binding affinity of compound (10 uM) towards Y49F receptor variant (mutant CCR2 receptor) using radioligand [125I]MCP-1 in HEK 293 cells. It counts as cell-based, HEK293.
Assay [2] addresses T1, C-C chemokine receptor type 2 (Homo sapiens, UniProt P41597). Nature of the assay: Binding affinity of compound (10 uM) towards […] receptor variant (mutant CCR2 receptor) using radioligand [125I]MCP-1 in HEK 293 cells. It counts as cell-based, HEK293. The essentials: (§1)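 Wild-type or point-mutant CCR2 cDNA in pcDNA3.1 transiently transfected into HEK-293T cells at 50–80% confluence, with a co-transfected human G-protein plasmid cocktail. Membranes harvested 48 h later by sonication and differential centrifugation.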
Target sequence in this assay (P41597 whole entry, looked up, change not shown): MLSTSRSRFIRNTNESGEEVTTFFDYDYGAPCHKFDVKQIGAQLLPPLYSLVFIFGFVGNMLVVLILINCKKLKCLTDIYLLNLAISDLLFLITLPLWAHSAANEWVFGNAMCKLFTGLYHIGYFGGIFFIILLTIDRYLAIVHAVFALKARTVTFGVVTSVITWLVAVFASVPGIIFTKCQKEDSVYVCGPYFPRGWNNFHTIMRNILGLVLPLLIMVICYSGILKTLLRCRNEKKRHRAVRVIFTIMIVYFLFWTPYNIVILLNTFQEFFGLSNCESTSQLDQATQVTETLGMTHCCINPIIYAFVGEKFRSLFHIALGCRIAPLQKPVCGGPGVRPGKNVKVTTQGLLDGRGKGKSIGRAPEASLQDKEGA

The target in assay [3] is C-C chemokine receptor type 2 (Homo sapiens, UniProt P41597, H121A). Kind of assay: Binding affinity of compound (10 uM) towards H121A receptor variant (mutant CCR2 receptor) using radioligand [125I]MCP-1 in HEK 293 cells. Format: cell-based, HEK293.
The target in assay [4] is T1, C-C chemokine receptor type 2. Nature of the assay: Binding displacement of [125I]MCP-1 (0.14 nM) was measured on CHO cell membranes expressing human CCR2 (C-C chemokine receptor type 2).
Target sequence in this assay (P41597 whole entry): as the sequence (P41597 whole entry, looked up, change not shown) above
Assay [5] shares this target. Nature of the assay: Binding affinity of compound (10 uM) towards Y210A-292A receptor variant (double mutant CCR2 receptor) using radioligand [125I]MCP-1 in HEK 293 cells; Inactive. Format: cell-based. The following applies: HEK293. In outline:
as §1
Target sequence in this assay (P41597 whole entry, looked up): as the sequence (P41597 whole entry, looked up, change not shown) above

Assay [6] concerns the target C-C chemokine receptor type 2 (Homo sapiens, UniProt P41597, H121F). Kind of assay: Binding affinity of compound (10 uM) towards H121F receptor variant (mutant CCR2 receptor) using radioligand [125I]MCP-1 in HEK 293 cells. Format: cell-based, HEK293.
Assay [7] concerns the target T1, C-C chemokine receptor type 2. Nature of the assay: Binding affinity of compound (10 uM) towards WT receptor variant (mutant C-C chemokine receptor type 2) using radioligand [125I]MCP-1 in HEK 293 cells. Format: cell-based. The following applies: hek293.
Target sequence in this assay (P41597 whole entry, looked up, change not shown): as above
Assay [8] addresses C-C chemokine receptor type 2 (Homo sapiens, UniProt P41597, Q288A). Kind of assay: Binding affinity of compound (10 uM) towards Q288A receptor variant (mutant CCR2 receptor) using radioligand [125I]MCP-1 in HEK 293 cells. It counts as cell-based, HEK293.
The target of assay [9] is T1, C-C chemokine receptor type 2. Kind of assay: Inhibitory activity against C-C chemokine receptor type 2 (antagonist activity). Format: functional.
Target sequence in this assay (P41597 whole entry): as the sequence (P41597 whole entry, looked up, change not shown) above
For assay [10] the target is unchanged. Kind of assay: Inhibition of chemotaxis by C-C chemokine receptor type 2 antagonist in human monocytes was measured in the presence 1 nM MCP-1. It counts as functional, cell-based. In outline: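 Human monocyte chemotaxis driven by 1 nM MCP-1 as agonist. Antagonist added from a 10 mM DMSO stock, final 10 nM to 10 μM; vehicle control included. Values reported as pKb.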
Target sequence in this assay (P41597 whole entry, looked up): as the sequence (P41597 whole entry, looked up, change not shown) above

In assay [11] the target is C-C chemokine receptor type 2 (Homo sapiens, UniProt P41597, D284A). Kind of assay: Binding affinity of compound (10 uM) towards D284A receptor variant (mutant CCR2 receptor) using radioligand [125I]MCP-1 in HEK 293 cells. It counts as cell-based, HEK293.
Assay [12] relates to T2, C-C chemokine receptor type 2 (Homo sapiens), P41597 [E291Q].
T2 sequence (whole entry): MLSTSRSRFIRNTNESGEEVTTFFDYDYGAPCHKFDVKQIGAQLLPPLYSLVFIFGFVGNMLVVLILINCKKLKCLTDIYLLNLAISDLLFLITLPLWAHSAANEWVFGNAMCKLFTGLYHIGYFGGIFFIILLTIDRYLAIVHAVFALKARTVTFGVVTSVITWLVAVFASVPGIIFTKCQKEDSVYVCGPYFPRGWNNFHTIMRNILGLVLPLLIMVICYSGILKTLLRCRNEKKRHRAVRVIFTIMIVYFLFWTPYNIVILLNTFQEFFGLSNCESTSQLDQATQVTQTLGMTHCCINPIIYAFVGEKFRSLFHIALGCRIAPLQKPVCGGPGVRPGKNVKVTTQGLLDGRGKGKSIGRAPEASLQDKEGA
Kind of assay: Binding affinity of compound (10 uM) towards E291Q receptor variant (mutant CCR2 receptor) using radioligand [125I]MCP-1 in HEK 293 cells; Inactive. It counts as cell-based. The following applies: HEK293. In outline:
as §1

Assay [13] has as its target C-C chemokine receptor type 2 (Homo sapiens, UniProt P41597, T292A). Kind of assay: Binding affinity of compound (10 uM) towards T292A receptor variant (mutant CCR2 receptor) using radioligand [125I]MCP-1 in HEK 293 cells. Format: cell-based, HEK293.
The target of assay [14] is C-C chemokine receptor type 2 (Homo sapiens, UniProt P41597, T290A). Nature of the assay: Binding affinity of compound (10 uM) towards T290A receptor variant (mutant CCR2 receptor) using radioligand [125I]MCP-1 in HEK 293 cells. It counts as cell-based, HEK293. The essentials:
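HEK 293 cells transiently transfected with point-mutated human CCR2 (lipofectAMINE Plus, with a human G-protein plasmid cocktail). Membranes were harvested 48 h later in HEPES pH 7/sucrose/EDTA with protease inhibitors.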

The target in assay [15] is C-C chemokine receptor type 2 (Homo sapiens, UniProt P41597, H121A/T292A). Nature of the assay: Binding affinity of compound (10 uM) towards H121A/T292A receptor variant (double mutant CCR2 receptor) using radioligand [125I]MCP-1 in HEK 293 cells. Format: cell-based, HEK293. In outline: as §1
Assay [16] has as its target T1, C-C chemokine receptor type 2. Particulars: HEK293.
Target sequence in this assay (P41597 whole entry, looked up): as the sequence (P41597 whole entry, looked up, change not shown) above
Assay [17] relates to T2, C-C chemokine receptor type 2 (Homo sapiens), P41597 [E291Q]. The following applies: HEK293.
The target of assay [18] is T1, C-C chemokine receptor type 2. The following applies: HEK293. The source holds these as a separate data set.
Target sequence in this assay (P41597 whole entry, looked up): as the sequence (P41597 whole entry, looked up, change not shown) above
Assay [19] has as its target C-C chemokine receptor type 2 (Homo sapiens, UniProt P41597, E291Q). Nature of the assay: Binding affinity of compound (10 uM) towards E291Q receptor variant (mutant CCR2 receptor) using radioligand [125I]MCP-1 in HEK 293 cells. Format: cell-based, HEK293. In outline: as §1

SMILES strings stand for the structures. Activity calls are given as the source filed them. No cut-off for these calls is given here.

C-C chemokine receptor type 2 (Homo sapiens, UniProt P41597, T290A), sequence (P41597 whole entry T290A): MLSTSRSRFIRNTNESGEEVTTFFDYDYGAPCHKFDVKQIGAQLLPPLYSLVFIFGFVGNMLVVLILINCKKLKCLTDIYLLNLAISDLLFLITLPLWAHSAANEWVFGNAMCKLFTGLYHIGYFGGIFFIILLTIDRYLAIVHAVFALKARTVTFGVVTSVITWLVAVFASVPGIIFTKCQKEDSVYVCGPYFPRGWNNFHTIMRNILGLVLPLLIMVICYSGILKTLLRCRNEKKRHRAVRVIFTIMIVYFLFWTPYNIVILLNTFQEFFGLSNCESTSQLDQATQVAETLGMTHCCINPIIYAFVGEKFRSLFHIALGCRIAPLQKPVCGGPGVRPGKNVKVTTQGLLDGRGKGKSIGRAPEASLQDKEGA
C-C chemokine receptor type 2 (Homo sapiens, UniProt P41597, Y49F), sequence (P41597 whole entry Y49F): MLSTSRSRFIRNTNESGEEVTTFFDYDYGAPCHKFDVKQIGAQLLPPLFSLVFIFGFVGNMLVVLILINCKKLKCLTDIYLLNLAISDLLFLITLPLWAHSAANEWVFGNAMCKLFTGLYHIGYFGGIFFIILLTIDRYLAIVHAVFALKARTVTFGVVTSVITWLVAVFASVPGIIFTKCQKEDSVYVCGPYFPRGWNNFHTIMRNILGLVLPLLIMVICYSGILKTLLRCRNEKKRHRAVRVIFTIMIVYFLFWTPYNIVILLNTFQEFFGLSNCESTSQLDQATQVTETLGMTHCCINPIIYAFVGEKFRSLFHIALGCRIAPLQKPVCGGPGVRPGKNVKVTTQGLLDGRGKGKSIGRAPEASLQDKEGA
C-C chemokine receptor type 2 (Homo sapiens, UniProt P41597, D284A), sequence (P41597 whole entry D284A): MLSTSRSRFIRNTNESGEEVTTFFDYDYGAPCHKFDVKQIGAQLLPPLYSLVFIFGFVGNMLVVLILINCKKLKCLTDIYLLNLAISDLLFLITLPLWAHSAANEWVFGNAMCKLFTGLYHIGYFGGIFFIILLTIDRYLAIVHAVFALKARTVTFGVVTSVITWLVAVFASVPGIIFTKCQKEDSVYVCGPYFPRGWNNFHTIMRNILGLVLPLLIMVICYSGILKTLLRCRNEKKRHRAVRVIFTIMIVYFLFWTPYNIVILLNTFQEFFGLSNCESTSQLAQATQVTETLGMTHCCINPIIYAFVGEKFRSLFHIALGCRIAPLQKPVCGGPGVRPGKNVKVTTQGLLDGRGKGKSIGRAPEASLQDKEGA
C-C chemokine receptor type 2 (Homo sapiens, UniProt P41597, H121A), sequence (P41597 whole entry H121A): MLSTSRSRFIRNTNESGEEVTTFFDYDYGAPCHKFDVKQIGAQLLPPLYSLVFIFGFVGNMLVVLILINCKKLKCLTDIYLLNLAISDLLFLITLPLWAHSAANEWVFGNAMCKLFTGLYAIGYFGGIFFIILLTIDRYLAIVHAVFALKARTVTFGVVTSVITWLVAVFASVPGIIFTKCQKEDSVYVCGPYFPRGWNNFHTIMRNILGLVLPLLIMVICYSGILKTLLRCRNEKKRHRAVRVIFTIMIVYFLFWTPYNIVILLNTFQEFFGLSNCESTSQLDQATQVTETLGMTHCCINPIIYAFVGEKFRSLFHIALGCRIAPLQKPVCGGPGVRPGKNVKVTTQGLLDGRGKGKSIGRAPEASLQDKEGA
C-C chemokine receptor type 2 (Homo sapiens, UniProt P41597, Q288A), sequence (P41597 whole entry Q288A): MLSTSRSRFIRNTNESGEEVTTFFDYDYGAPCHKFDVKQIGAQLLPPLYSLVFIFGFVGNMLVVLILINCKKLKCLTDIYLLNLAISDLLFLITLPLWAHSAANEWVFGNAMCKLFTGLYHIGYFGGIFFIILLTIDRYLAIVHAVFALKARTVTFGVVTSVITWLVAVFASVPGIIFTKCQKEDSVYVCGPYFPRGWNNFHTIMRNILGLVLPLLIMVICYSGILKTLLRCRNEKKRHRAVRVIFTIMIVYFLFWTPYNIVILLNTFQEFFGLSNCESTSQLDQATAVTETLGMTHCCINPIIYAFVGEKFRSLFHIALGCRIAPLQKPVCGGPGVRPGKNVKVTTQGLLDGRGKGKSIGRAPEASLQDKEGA
C-C chemokine receptor type 2 (Homo sapiens, UniProt P41597, H121A/T292A), sequence (P41597 whole entry H121A/T292A): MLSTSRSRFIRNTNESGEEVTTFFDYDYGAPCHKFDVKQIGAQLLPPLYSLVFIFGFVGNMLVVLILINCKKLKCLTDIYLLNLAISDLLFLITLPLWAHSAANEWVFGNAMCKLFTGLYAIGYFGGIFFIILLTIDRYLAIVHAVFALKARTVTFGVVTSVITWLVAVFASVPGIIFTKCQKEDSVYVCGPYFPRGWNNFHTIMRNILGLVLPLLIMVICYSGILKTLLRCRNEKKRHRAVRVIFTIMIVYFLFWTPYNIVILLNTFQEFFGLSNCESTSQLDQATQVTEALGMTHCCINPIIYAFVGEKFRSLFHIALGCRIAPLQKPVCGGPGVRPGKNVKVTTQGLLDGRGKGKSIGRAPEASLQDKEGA
C-C chemokine receptor type 2 (Homo sapiens, UniProt P41597, H121F), sequence (P41597 whole entry H121F): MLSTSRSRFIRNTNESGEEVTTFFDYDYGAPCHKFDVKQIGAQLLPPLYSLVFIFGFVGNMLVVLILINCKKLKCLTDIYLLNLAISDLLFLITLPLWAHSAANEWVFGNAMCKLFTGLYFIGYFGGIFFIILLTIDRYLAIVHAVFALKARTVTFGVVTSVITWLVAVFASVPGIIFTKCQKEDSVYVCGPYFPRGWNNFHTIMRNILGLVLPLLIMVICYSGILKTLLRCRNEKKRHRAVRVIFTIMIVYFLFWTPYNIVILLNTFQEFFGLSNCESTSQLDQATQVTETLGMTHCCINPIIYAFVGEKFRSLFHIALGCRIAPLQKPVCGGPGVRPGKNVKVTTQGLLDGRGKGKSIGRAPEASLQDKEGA
C-C chemokine receptor type 2 (Homo sapiens, UniProt P41597, T292A), sequence (P41597 whole entry T292A): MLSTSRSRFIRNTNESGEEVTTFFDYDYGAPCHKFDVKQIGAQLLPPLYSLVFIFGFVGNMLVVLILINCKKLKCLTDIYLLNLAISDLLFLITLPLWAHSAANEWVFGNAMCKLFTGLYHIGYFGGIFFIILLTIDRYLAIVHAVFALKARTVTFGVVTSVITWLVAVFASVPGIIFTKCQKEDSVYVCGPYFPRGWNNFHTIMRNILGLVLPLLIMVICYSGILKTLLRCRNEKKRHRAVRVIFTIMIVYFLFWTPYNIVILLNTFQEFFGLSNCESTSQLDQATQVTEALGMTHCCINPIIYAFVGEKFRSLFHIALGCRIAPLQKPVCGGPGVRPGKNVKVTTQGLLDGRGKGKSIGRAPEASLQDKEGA

For the compound `Cc1ccc(CN2CC[C@@H](NC(=O)CNC(=O)c3cccc(C(F)(F)F)c3)C2)c(C)c1`, the Ki – broadly, a dissociation constant, usually derived from enzyme kinetics or from competition with a known ligand – was 316 nM in assay [1]; 1820 nM in [2]; 2570 nM in assay [3]; 288 nM in [4]; 661 nM in assay [6]; 316 nM in [8]. In addition, the Ki is 724 nM in [11] and 7760 nM in [13]. Also, the “Log Ki” value in assay [5] and in assay [12] was “inactive” in each case. Also, in assay [7], the “Log Ki” value was -6.47. In assay [9], the IC50 – broadly, the concentration that gives 50% inhibition – stood at 54 nM. Moreover, the pKb – broadly, −log10 of the Kb, conventionally taken in molar units – in assay [10] turned out to be 6.4.
`O=C(/C=C/c1ccc(Cl)c(Cl)c1)NCCCCCN1CCC(c2c[nH]c3ccc(O)cc23)CC1`: the Ki in assay [1] was 16.6 nM; in assay [2] it was 562 nM; in assay [3], 2510 nM; in assay [14], 129 nM; in [15] it was 2090 nM; in [6], 166 nM. Also, the Ki was 170 nM in assay [8], 229 nM in assay [11] and 724 nM in assay [13]. Moreover, in assay [7], the “Log Ki” value is on record as -7. Moreover, the negative logarithm of the Kb (pKb) in [10] is 7.71. In addition, in assay [12], the “Log Ki” value is “inactive”.
In assay [10], `Cc1ccc2c(c1)C1(CCN(CCc3nc(-c4ccccc4)oc3C)CC1)OC(=O)N2` gave a pKb of 7.57. In addition, the “Log Ki” value in assay [16], in assay [17] and in assay [18] was “inactive” throughout.
For the compound `Cc1ccc(-c2ccc3c(c2)C=C(C(=O)Nc2ccc(CN(C)C4CCOCC4)cc2)CCC3)cc1`, the Ki is 151 nM in assay [1]; 2570 nM in assay [2]; 302 nM in assay [3]; 105 nM in assay [14]; 4790 nM in [15]; 28.8 nM in [4]. The inhibitory constant (Ki) was 24 nM in assay [6]; 229 nM in assay [8]; 2040 nM in assay [19]; 589 nM in [11]; 759 nM in assay [13]. Moreover, the “Log Ki” value in assay [5] was “inactive”. The “Log Ki” value in [7] is on record as -7.16. This compound also returned a pKb in assay [10] of 8.63.
For `Cc1ccc(-c2ccc3c(c2)C=C(C(=O)Nc2ccc(C[N+](C)(C)C4CCOCC4)cc2)CCC3)cc1.[Cl-]`, the Ki is 27.5 nM in [1]; 105 nM in [2]; 17.8 nM in assay [3]; 21.4 nM in assay [14]; 182 nM in [15]; 4.17 nM in assay [4]. For the same compound, the inhibition constant (Ki) in assay [6] is 2.63 nM; in assay [8], 9.77 nM; in assay [19] it was 148 nM; in [11], 12.6 nM; in assay [13], 28.8 nM. The “Log Ki” value in [7] is on record as -8.16. The pKb in assay [10] turned out to be 9.53.
